Measurements from different studies.
Each line is one published result; the experiments were not run side by side.
Target: Rhodopsin kinase GRK1 (GRK1, Homo sapiens, UniProt Q15835)
Sequence (Q15835 1-563, as in one of the studies): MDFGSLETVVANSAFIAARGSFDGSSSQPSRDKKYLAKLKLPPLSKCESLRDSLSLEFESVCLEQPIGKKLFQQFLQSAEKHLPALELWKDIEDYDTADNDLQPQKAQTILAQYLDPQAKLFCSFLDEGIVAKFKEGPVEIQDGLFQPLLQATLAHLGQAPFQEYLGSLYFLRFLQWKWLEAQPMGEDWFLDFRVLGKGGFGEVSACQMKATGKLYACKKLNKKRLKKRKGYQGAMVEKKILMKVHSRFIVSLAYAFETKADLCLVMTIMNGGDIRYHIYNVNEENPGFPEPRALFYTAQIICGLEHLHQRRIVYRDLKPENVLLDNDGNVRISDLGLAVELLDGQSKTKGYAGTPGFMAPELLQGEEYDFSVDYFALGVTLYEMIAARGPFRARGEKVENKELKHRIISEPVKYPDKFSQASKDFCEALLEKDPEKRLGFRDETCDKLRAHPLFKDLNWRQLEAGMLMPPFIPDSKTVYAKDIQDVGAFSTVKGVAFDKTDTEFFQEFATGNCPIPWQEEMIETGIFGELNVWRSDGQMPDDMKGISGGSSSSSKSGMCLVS

Structure (SMILES) | test | conditions | measurement | value
C1=C/COCc2cc(ccc2OCCN2CCCC2)Nc2nccc(n2)-c2cccc(c2)COC/1 | binding | 0.1 µM | remaining binding | 94%
C=CC(=O)N1CCC([C@@H]2CCNc3c(C(N)=O)c(-c4ccc(Oc5ccccc5)cc4)nn32)CC1 | enzyme activity, inhibitor | 1 µM | inhibition | 34%
COc1ccc2oc(-c3ccc4nc(N)oc4c3)c/c(=N\c3ccccc3NC(=O)CCN)c2c1 | binding | 1 µM | remaining binding | 98%
C[C@H]1CC[C@H](n2c3cnccc3c3cnc(Nc4ccc5c(n4)CCN(C(=O)CO)C5)nc32)CC1 | cell-free assay | 1 µM | remaining signal | 100%
CC(C)S(=O)(=O)c1ccc2nccc(Nc3ccc4sc(C5CCCC5)nc4c3)c2c1 | enzyme activity, inhibitor | 1 µM | activity vs control | 112%
CO[C@@H]1[C@H](N(C)C(=O)c2ccccc2)C[C@H]2O[C@]1(C)n1c3ccccc3c3c4c(c5c6ccccc6n2c5c31)C(=O)NC4 | enzyme activity, inhibitor | 1 µM | inhibition | 94%
COc1ccc2[nH]c3c4[nH]c5ccc(OC)cc5c4c4c(c3c2c1)C(=O)NC4=O | binding | 1 µM | remaining binding | 95%
CCCCC(=O)Nc1ccc(-c2ccc3ncn(CCC)c(=O)c3c2)cn1 | binding, competition with immobilised ligand | 0.5 µM | remaining binding | 96%
